In ChEMBL document CHEMBL3392957, “The discovery of 1,2,3,9b-tetrahydro-5H-imidazo[2,1-a]isoindol-5-ones as a new class of respiratory syncytial virus (RSV) fusion inhibitors. Part 1” (Bioorg Med Chem Lett, 2015):

Tests used:
[1] = tested on: Respiratory syncytial virus; assay: Selectivity ratio of EC50 for Respiratory syncytial virus A Long harboring F protein D489Y mutant infected in human Hep2 cells to EC50 for wild-type Respiratory syncytial virus A Long infected in human Hep2 cells
[2] = Cytotoxicity against human Hep2 cells after 5 days by MTT assay; assay type: cell-based, HEp-2
How it was run: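 Uninfected HEp2 cells (1.0 × 10⁴/well) with serially diluted compound, 5 days at 37 °C in 5% CO₂; viability by MTT (1 mg/ml, 2 h), isopropanol, absorbance 540 nm; CC₅₀ by non-linear regression.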

[3] = tested on: Respiratory syncytial virus; assay: Antiviral activity against Respiratory syncytial virus A2 infected in human Hep2 cells assessed as inhibition of virus-induced cytopathicity after 5 days by MTT assay; assay type: functional, organism-based; conditions: A2, HEp-2, 120 h
How it was run: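 HEp2 cells (1.0 × 10⁴/well) infected at low moi (e.g. RSV A2 at moi 0.01) and added to serially diluted compound; 5 days at 37 °C, 5% CO₂. CPE read by MTT (1 mg/ml, 2 h, 37 °C), isopropanol, absorbance 540 nm; EC₅₀ by non-linear regression. SD given where n > 2.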

| SMILES | Ratio EC50 [1] | CC50 at 120 h [2] | EC50 [3] |
| --- | --- | --- | --- |
| O=c1n(Cc2nc3ccccc3n2CCCCO)c2cnccc2n1C1CC1 | 380 |  |  |
| Cc1nnnn1/N=C/c1ccc(O)c(C(c2ccc(O)cc2)c2cc(/C=N/n3nnnc3C)ccc2O)c1 | >1400 |  |  |
| O=C(c1ccccc1)N1CCN2C(=O)c3ccccc3C12c1ccc(Cl)cc1 (racemic) |  | > 20 µM | 0.45 µM |
| O=C(c1ccc(F)cc1)N1CCN2C(=O)c3ccccc3C12c1ccccc1 (racemic) |  | > 20 µM | 1.1 µM |
| Cc1ccc(C(=O)N2CCN3C(=O)c4ccccc4C23c2ccc(Cl)cc2)cc1 (racemic) |  | 17 µM | 5.8 µM |
| O=C1c2ccccc2C2(c3ccc(Cl)cc3)NCCN12 (racemic) |  | > 70 µM | > 20 µM |
| O=C(c1ccc(C(F)(F)F)cc1)N1CCN2C(=O)c3ccccc3C12c1ccc(Cl)cc1 (racemic) |  | 17 µM | > 20 µM |
| O=C(c1ccc(OC(F)(F)F)cc1)N1CCN2C(=O)c3ccccc3C12c1ccc(Cl)cc1 (racemic) |  | 5.7 µM | > 20 µM |
| COc1ccc(C(=O)N2CCN3C(=O)c4ccccc4C23c2ccc(Cl)cc2)cc1 (racemic) |  | 16 µM | > 20 µM |
| O=C(c1ccc(F)cc1)N1CCN2C(=O)c3ccccc3C12 (racemic) |  | > 20 µM | > 20 µM |
| O=C(c1ccc(F)cc1)N1CCN2C(=O)c3ccccc3C12c1ccc(F)cc1 (racemic) |  | > 20 µM | 0.71 µM |
| O=C(c1ccc(F)cc1)N1CCN2C(=O)c3ccccc3C12c1ccc(C(F)(F)F)cc1 (racemic) |  | > 20 µM | 0.51 µM |
| Cc1ccc(C23c4ccccc4C(=O)N2CCN3C(=O)c2ccc(F)cc2)cc1 (racemic) |  | > 20 µM | 0.18 µM |
| CCc1ccc(C23c4ccccc4C(=O)N2CCN3C(=O)c2ccc(F)cc2)cc1 (racemic) |  | > 18 µM | 0.21 µM |
| CCCc1ccc(C23c4ccccc4C(=O)N2CCN3C(=O)c2ccc(F)cc2)cc1 (racemic) |  | 18 µM | 0.27 µM |
| CC(C)c1ccc(C23c4ccccc4C(=O)N2CCN3C(=O)c2ccc(F)cc2)cc1 (racemic) |  | > 20 µM | 1.2 µM |
| O=C(c1ccc(F)cc1)N1CCN2C(=O)c3ccccc3C12c1ccccn1 (racemic) |  | > 20 µM | > 20 µM |
| O=C(c1ccc(F)cc1)N1CCN2C(=O)c3ccccc3C12c1cccnc1 (racemic) |  | > 20 µM | 10 µM |
| COc1ccc(C23c4ccccc4C(=O)N2CCN3C(=O)c2ccc(F)cc2)cc1 (racemic) |  | > 20 µM | 0.53 µM |
| O=C(c1ccc(F)cc1)N1CCN2C(=O)c3ccccc3C12c1ccc(O)cc1 (racemic) |  | > 20 µM | 11 µM |
| CCOc1ccc(C23c4ccccc4C(=O)N2CCN3C(=O)c2ccc(F)cc2)cc1 (racemic) |  | > 20 µM | 0.2 µM |
| CCCOc1ccc(C23c4ccccc4C(=O)N2CCN3C(=O)c2ccc(F)cc2)cc1 (racemic) |  | > 20 µM | 0.63 µM |
| CC(C)Oc1ccc(C23c4ccccc4C(=O)N2CCN3C(=O)c2ccc(F)cc2)cc1 (racemic) |  | > 20 µM | 1.1 µM |
| O=C(c1ccc(F)cc1)N1CCN2C(=O)c3ccccc3C12c1ccc(OCC2CC2)cc1 (racemic) |  | > 20 µM | 0.079 µM |
| N#CCOc1ccc(C23c4ccccc4C(=O)N2CCN3C(=O)c2ccc(F)cc2)cc1 (racemic) |  | > 17 µM | 0.24 µM |
| COCCOc1ccc(C23c4ccccc4C(=O)N2CCN3C(=O)c2ccc(F)cc2)cc1 (racemic) |  | > 16 µM | 0.25 µM |
| COC(=O)COc1ccc(C23c4ccccc4C(=O)N2CCN3C(=O)c2ccc(F)cc2)cc1 (racemic) |  | > 16 µM | 3.3 µM |

| SMILES | Ratio EC50 [1] | CC50 at 120 h [2] | EC50 [3] |
| --- | --- | --- | --- |
| NC(=O)COc1ccc(C23c4ccccc4C(=O)N2CCN3C(=O)c2ccc(F)cc2)cc1 (racemic) |  | 11 µM | 1 µM |
| CC(=O)COc1ccc(C23c4ccccc4C(=O)N2CCN3C(=O)c2ccc(F)cc2)cc1 (racemic) |  | > 16 µM | 0.86 µM |
| O=C(c1ccc(F)cc1)N1CCN2C(=O)c3ccccc3C12c1cccc(Cl)c1 (racemic) |  | > 18 µM | 0.19 µM |
| N#CCOc1cccc(C23c4ccccc4C(=O)N2CCN3C(=O)c2ccc(F)cc2)c1 (racemic) |  | > 17 µM | 3.4 µM |
| COCCOc1cccc(C23c4ccccc4C(=O)N2CCN3C(=O)c2ccc(F)cc2)c1 (racemic) |  | > 16 µM | > 16 µM |
| O=C1c2ccccc2C2(c3ccc(Cl)cc3)N1CCN2c1ccccc1 (racemic) |  | > 20 µM | > 20 µM |
| O=C1c2ccccc2C2(c3ccc(Cl)cc3)N(Cc3ccc(F)cc3)CCN12 (racemic) |  | 16 µM | > 20 µM |
| O=C(Cc1ccc(F)cc1)N1CCN2C(=O)c3ccccc3C12c1ccc(Cl)cc1 (racemic) |  | > 20 µM | 0.97 µM |
| O=C(c1ccc(Cl)cc1)N1CCN2C(=O)c3ccccc3C12c1ccc(Cl)cc1 (racemic) |  | 17 µM | 3.7 µM |
| O=C(Nc1ccccc1)N1CCN2C(=O)c3ccccc3C12c1ccc(Cl)cc1 (racemic) |  | > 20 µM | 7.1 µM |
| COc1ccc(NC(=O)N2CCN3C(=O)c4ccccc4C23c2ccc(Cl)cc2)cc1 (racemic) |  | > 20 µM | 1.6 µM |
| O=C(NCc1ccccc1)N1CCN2C(=O)c3ccccc3C12c1ccc(Cl)cc1 (racemic) |  | > 20 µM | 0.73 µM |
| O=C(NCc1ccc(F)cc1)N1CCN2C(=O)c3ccccc3C12c1ccc(Cl)cc1 (racemic) |  | 10 µM | 0.6 µM |
| O=C(c1cccc(Cl)n1)N1CCN2C(=O)c3ccccc3C12c1ccc(Cl)cc1 (racemic) |  | > 17 µM | 0.47 µM |
| O=C(c1ccco1)N1CCN2C(=O)c3ccccc3C12c1ccc(Cl)cc1 (racemic) |  | 12 µM | 0.26 µM |
| CC(=O)N1CCN2C(=O)c3ccccc3C12c1ccc(Cl)cc1 (racemic) |  | > 20 µM | 1.2 µM |
| CCC(=O)N1CCN2C(=O)c3ccccc3C12c1ccc(Cl)cc1 (racemic) |  | > 20 µM | 1 µM |
| CC(C)CC(=O)N1CCN2C(=O)c3ccccc3C12c1ccc(Cl)cc1 (racemic) |  | > 20 µM | 0.74 µM |
| O=C1c2ccccc2C2(c3ccc(Cl)cc3)N1CCN2C(=O)C1CC1 (racemic) |  | > 21 µM | 4.9 µM |
| COCC(=O)N1CCN2C(=O)c3ccccc3C12c1ccc(Cl)cc1 (racemic) |  | > 21 µM | 2.7 µM |
| N#CCC(=O)N1CCN2C(=O)c3ccccc3C12c1ccc(Cl)cc1 (racemic) |  | > 21 µM | 4.5 µM |
| O=C(CC1CCCCC1)N1CCN2C(=O)c3ccccc3C12c1ccc(Cl)cc1 (racemic) |  | 14 µM | 4.5 µM |
| O=C(c1ccc(F)cc1)N1CCN2C(=O)c3ncccc3C12c1ccc(Cl)cc1 (racemic) |  | > 20 µM | 0.88 µM |
| O=C(c1ccc(F)cc1)N1CCN2C(=O)c3cccnc3C12c1ccc(Cl)cc1 (racemic) |  | > 20 µM | 1.2 µM |
| O=C(c1ccc(F)cc1)N1CCN2C(=O)c3nccnc3C12c1ccc(Cl)cc1 (racemic) |  | > 18 µM | > 18 µM |
| O=C(c1ccc(F)cc1)N1CCN2C(=O)c3cnccc3C12c1ccc(Cl)cc1 (racemic) |  | > 18 µM | 2.7 µM |
